Assay results taken from PubChem BioAssay.
Active and inactive are the calls of the source.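 Rule for the calls: active = duplicate-averaged activation above buffer control mean plus 5 SD of those controls; inactive = the rest.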

Test: nonspecific flux increase, KCNQ1-free cells – parental CHO cells, counter-screen for KCNQ1 potentiator project (AID 493006)
Details: parental CHO-K1 cells, FluxOR thallium flux, at 10 µM; hits give high values
In short: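 Assay system: Untransfected host CHO-K1 cells with FluxOR thallium dye | Probe or stimulus: Potassium/thallium depolarization pulse | Schedule: Overnight 37 °C plating, 90 min RT dye, 20 min compound | Detection: Kinetic thallium-flux fluorescence | Read-out: Max-minus-min fluorescence over baseline, percent of buffer-to-R-L3 span | Benchmarks: Low control buffer, high control R-L3 activator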

Row | SMILES | outcome | activation
1 | CCOC(=O)C1CCN(C(=O)COc2cc(C)c(Br)c(C)c2)CC1 | inactive | –
2 | S=c1[nH]cc(Cc2ccccc2)s1 | – | 205% (active)
3 | COC(=O)C1=C(C(=O)OC)[C@@H]2N(C)c3ccccc3[C@@]23C[C@@H](C(=O)OC)N(C(=O)c2ccc(Br)cc2)C3=N1 | – | 158% (active)
4 | Oc1c(CN2CCN(c3ccccn3)CC2)cc(Cl)c2cccnc12 | – | 148% (active)
5 | N=c1sccn1CC(=O)N1N=C(c2ccc(Cl)cc2)CC1c1ccco1 (centres undefined) | inactive | –
6 | CC(/C=N/n1c(-c2ccc(Cl)cc2)n[nH]c1=S)=C\c1ccco1 | inactive | –
7 | C#CCOCCOCCOCCNc1nc(N2CCN(C(=O)C([C@@H](C)CC)n3cc(C(N)Cc4ccc(O)cc4)nn3)CC2)nc(N2CCN(C(=O)[C@H](CCC(=O)O)n3cc(C(N)CC(C)C)nn3)CC2)n1 (some centres undefined) | inactive | –
8 | COc1ccc(C(=O)NC(=S)NNC(=O)c2ccc3ccccc3n2)cc1 | inactive | –
9 | CCCCNC(=S)NC(=O)c1ccc([N+](=O)[O-])cc1 | – | 168% (active)
10 | O=C(Nc1ccc(N2CCN(c3ccc(O)cc3)CC2)cc1)Oc1ccccc1 | inactive | –
11 | CCCOc1ccc(-c2c(=O)n(O)c3ccccc3[n+]2[O-])cc1 | – | 237% (active)
12 | Cc1ccc(OCC(=O)NC(=S)Nc2ccc(Br)cn2)cc1 | inactive | –
13 | Cc1cccc(C(=O)NC(=S)NNC(=O)COc2ccc(Cl)cc2)c1 | – | 140% (active)
14 | O=C(NC(=S)N1CCCc2ccccc21)c1ccccc1 | inactive | –
15 | Cc1ccc(-n2c(=S)[nH]c3c(oc4ccccc43)c2=O)cc1C | – | 160% (active)
16 | COCCn1c(SCC(=O)NCc2ccc3c(c2)OCO3)nnc1C(C)C | inactive | –
17 | Cc1cc(C)c(NC(=O)c2cn3c4c(c(N5CCN(C)CC5)c(F)cc4c2=O)OCC3C)c(C)c1 (centres undefined) | inactive | –
18 | CCn1c(SCC(=O)NC(=O)NCc2ccco2)nc2sc(C)c(C)c2c1=O | – | 184% (active)
19 | O=C(CNC(=O)C(c1ccccc1)c1ccccc1)N/N=C/c1ccc(O)cc1O | inactive | –
20 | CCN(CC)c1ccc(Nc2cc3n(c(=O)n2)CCc2cc(OC)c(OC)cc2-3)cc1 | inactive | –

Row | SMILES | outcome | activation
21 | CCCCn1c(=S)[nH]c2ncccc2c1=O | inactive | –
22 | CCN(CC)C(=O)c1[nH]cnc1C(=O)NCC(=O)OC(C)(C)C | inactive | –
23 | O=Cc1ccccc1OCCCOc1cccc2cccnc12 | inactive | –
24 | CCCCCn1c(=O)c(F)cn(Cc2ccc(OC)c([N+](=O)[O-])c2)c1=O | inactive | –
25 | O=C(NC(=S)N(Cc1ccccc1)Cc1ccccc1)c1ccccc1F | – | 225% (active)
26 | COc1cccc(OCC(=O)NNC(=O)C(=O)Nc2cccc(C)c2)c1 | – | 188% (active)
27 | COc1ccc(-c2csc(N(CCCN(C)C)C(=O)c3ccccc3Cl)n2)cc1 | inactive | –
28 | c1ccc2c(OCCCCN3CCOCC3)cccc2c1 | inactive | –
29 | CNc1ccccc1C(=O)OC(C)C(=O)Nc1ccc(Cl)cn1 (centres undefined) | inactive | –
30 | CON/C=N/C(=S)Nc1ncc(C(F)(F)F)cc1Cl | – | 283% (active)
31 | COc1cccc(C(=O)Nc2nc(-c3ccccc3)c(-c3ccccc3)o2)c1 | – | 145% (active)
32 | Cc1[nH]n(-c2ccc(Cl)cc2)c(=O)c1/C=N/c1nnc(-c2ccccc2)s1 | – | 678% (active)
33 | C#CC1(NC(=O)NCCCC)CCCCC1 | inactive | –
34 | O=C(NC(=S)Nc1ccc(N2CCCCC2)c(Cl)c1)c1cccs1 | – | 138% (active)
35 | Oc1c(Br)cc(Cl)cc1C=Nc1ccccc1Br | – | 296% (active)
36 | Cc1cccc(N=Cc2cc(Br)cc(Cl)c2O)c1 | – | 188% (active)
37 | Cc1ccc(-c2ccnc(=S)[nH]2)cc1 | inactive | –
38 | CCn1c(CSc2nc3ccccc3n2C)nc2ccccc21 | inactive | –
39 | CCC1CCC2(CC1)NC(CO)(CO)CO2 (centres undefined) | inactive | –
